Measured values as given in the M2OR odorant receptor database.

What was measured:
Conditions in all cases: stereoisomer not certain
OR51E1 (Homo sapiens) [1] = biological target: T1, OR51E1 (Homo sapiens) (UniProt Q8TCB6)
T1 sequence (whole entry): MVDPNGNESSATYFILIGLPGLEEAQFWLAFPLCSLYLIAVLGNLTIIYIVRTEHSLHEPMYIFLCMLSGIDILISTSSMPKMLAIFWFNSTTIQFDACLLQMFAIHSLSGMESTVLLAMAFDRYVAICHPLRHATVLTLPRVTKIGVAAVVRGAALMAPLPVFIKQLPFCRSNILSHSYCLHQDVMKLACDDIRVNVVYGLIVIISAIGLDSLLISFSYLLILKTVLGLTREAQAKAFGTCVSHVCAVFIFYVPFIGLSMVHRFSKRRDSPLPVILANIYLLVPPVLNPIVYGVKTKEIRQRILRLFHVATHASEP
Method in brief: (§1)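 Assay methods differ from source to source, frequently being transient luciferase assays in mammalian cell lines. For each receptor–molecule pair, the label responsive (active) applies when the original authors judged the measured signal statistically different from baseline, and non-responsive (inactive) applies otherwise.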

OR51E2 (Homo sapiens) = biological target: T2, OR51E2 (Homo sapiens) (UniProt Q9H255)
T2 sequence (whole entry): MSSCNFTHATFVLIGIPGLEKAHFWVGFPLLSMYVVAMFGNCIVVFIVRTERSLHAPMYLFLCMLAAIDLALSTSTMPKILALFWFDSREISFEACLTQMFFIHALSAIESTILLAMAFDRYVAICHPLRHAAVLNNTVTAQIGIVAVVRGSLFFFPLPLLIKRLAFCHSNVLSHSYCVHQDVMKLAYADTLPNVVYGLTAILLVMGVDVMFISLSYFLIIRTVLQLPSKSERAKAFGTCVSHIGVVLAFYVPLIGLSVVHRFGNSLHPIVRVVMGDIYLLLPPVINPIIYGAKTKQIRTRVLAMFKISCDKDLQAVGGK
Method in brief: as §1

OR51D1 (Homo sapiens) = biological target: T3, OR51D1 (Homo sapiens) (UniProt Q8NGF3)
T3 sequence (whole entry): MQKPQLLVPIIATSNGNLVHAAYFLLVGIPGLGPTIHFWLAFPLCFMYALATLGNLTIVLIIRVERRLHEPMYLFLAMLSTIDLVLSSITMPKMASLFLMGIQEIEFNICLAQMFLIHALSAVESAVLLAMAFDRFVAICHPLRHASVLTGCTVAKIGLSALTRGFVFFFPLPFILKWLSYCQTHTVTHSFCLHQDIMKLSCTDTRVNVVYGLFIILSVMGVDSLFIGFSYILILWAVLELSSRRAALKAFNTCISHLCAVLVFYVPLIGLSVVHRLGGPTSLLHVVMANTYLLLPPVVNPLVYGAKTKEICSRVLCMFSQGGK
Method in brief: as §1

OR51E1 (Homo sapiens) [2] = biological target: T4, OR51E1 (Homo sapiens) (UniProt Q8TCB6); remark: listed apart in the source
T4 sequence (whole entry): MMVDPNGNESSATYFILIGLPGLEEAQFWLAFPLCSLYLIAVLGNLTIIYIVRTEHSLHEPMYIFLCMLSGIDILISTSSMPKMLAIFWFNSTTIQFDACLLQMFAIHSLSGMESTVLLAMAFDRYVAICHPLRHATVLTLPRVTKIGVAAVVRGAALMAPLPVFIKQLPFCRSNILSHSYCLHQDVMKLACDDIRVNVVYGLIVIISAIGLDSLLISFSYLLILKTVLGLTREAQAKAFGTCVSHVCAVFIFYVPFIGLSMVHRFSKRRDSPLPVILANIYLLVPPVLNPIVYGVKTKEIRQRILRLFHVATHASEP
Method in brief: as §1

OR51F2 (Homo sapiens) = biological target: T5, OR51F2 (Homo sapiens) (UniProt Q8NH61)
T5 sequence (whole entry): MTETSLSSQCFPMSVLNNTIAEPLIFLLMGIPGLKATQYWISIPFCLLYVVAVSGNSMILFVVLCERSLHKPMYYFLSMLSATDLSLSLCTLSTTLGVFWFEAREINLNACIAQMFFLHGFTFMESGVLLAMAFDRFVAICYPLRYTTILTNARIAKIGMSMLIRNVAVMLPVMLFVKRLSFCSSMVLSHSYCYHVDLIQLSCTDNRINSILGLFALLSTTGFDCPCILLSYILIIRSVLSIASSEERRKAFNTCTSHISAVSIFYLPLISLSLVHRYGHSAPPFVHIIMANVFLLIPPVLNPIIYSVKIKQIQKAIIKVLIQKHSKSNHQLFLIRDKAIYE
Method in brief: as §1

OR51G1 (Homo sapiens) = biological target: T6, OR51G1 (Homo sapiens) (UniProt Q8NGK1)
T6 sequence (whole entry): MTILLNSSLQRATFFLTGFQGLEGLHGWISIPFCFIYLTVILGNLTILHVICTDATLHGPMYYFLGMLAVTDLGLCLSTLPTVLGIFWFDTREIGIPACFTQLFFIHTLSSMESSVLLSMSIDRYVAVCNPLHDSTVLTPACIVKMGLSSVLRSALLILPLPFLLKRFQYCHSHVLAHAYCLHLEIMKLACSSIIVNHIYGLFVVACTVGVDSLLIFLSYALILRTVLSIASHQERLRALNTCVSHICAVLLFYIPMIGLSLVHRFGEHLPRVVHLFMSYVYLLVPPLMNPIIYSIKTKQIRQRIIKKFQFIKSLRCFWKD
Method in brief: as §1

OR51G2 (Homo sapiens) = biological target: T7, OR51G2 (Homo sapiens) (UniProt Q8NGK0)
T7 sequence (whole entry): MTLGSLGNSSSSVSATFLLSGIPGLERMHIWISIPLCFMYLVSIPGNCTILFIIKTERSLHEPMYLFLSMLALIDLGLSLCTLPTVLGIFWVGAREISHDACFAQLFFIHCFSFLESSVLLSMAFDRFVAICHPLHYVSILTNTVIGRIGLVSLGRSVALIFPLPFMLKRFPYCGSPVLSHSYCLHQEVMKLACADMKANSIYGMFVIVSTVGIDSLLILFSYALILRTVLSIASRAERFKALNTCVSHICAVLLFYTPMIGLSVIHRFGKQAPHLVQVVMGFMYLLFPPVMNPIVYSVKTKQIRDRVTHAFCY
Method in brief: as §1

OR51I1 (Homo sapiens) = biological target: T8, OR51I1 (Homo sapiens) (UniProt Q9H343)
T8 sequence (whole entry): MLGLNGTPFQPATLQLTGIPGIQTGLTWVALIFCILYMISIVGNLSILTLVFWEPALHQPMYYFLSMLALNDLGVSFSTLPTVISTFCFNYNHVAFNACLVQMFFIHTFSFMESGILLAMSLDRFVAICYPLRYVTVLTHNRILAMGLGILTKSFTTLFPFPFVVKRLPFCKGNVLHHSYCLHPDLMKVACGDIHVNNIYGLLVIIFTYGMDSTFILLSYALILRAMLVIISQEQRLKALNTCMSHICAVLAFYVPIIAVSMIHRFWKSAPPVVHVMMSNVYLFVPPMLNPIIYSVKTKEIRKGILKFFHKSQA
Method in brief: as §1

OR51F1 (Homo sapiens) = biological target: T9, OR51F1 (Homo sapiens) (UniProt A6NGY5)
T9 sequence (whole entry): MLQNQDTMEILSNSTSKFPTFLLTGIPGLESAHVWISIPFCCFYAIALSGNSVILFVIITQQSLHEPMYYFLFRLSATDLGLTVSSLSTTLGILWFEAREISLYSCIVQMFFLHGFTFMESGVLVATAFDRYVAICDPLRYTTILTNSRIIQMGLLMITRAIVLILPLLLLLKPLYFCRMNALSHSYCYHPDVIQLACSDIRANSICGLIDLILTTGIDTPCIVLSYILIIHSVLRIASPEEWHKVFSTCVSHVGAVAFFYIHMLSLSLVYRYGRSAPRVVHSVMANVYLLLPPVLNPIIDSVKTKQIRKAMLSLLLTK
Method in brief: as §1

OR51H1 (Homo sapiens) = OR51H1 (Homo sapiens) (UniProt Q8NH63)
Chain of OR51H1 (Homo sapiens) (Q8NH63 whole entry): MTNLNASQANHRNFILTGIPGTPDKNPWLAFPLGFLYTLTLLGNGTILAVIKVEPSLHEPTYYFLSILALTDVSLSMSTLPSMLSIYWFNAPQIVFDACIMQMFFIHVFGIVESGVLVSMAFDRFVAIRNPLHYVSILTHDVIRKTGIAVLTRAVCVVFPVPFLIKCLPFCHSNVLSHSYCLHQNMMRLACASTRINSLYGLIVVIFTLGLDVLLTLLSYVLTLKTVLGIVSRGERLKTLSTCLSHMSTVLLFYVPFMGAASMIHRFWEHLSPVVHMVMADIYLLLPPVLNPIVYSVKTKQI
Method in brief: as §1

Measured: odorant receptor agonist call

CCCCCCCC(=O)[O-].[H+]
inactive: OR51E1 (Homo sapiens) [1] | OR51E2 (Homo sapiens)

CC1=NC(C)C(C)S1 (configuration not stated)
inactive: OR51D1 (Homo sapiens) | OR51E1 (Homo sapiens) [2] | OR51E2 (Homo sapiens) | OR51F2 (Homo sapiens) | OR51G1 (Homo sapiens) | OR51G2 (Homo sapiens) | OR51I1 (Homo sapiens)

CCCCCCCCCCCC(=O)O
inactive: OR51E1 (Homo sapiens) [1]

CC1=C(O)C(=O)OC1C (configuration not stated)
inactive: OR51D1 (Homo sapiens) | OR51E1 (Homo sapiens) [2] | OR51E2 (Homo sapiens) | OR51F2 (Homo sapiens) | OR51G1 (Homo sapiens) | OR51G2 (Homo sapiens) | OR51I1 (Homo sapiens)

CC(CO)CS (configuration not stated)
inactive: OR51D1 (Homo sapiens) | OR51E1 (Homo sapiens) [1] | OR51E2 (Homo sapiens) | OR51F1 (Homo sapiens) | OR51F2 (Homo sapiens) | OR51G1 (Homo sapiens) | OR51G2 (Homo sapiens) | OR51I1 (Homo sapiens)

CCCCCCC=CCCC=O
inactive: OR51D1 (Homo sapiens) | OR51E1 (Homo sapiens) [1] | OR51E2 (Homo sapiens) | OR51F1 (Homo sapiens) | OR51F2 (Homo sapiens) | OR51G1 (Homo sapiens) | OR51G2 (Homo sapiens) | OR51I1 (Homo sapiens)

CCCC(C)C(=O)O (configuration not stated)
active: OR51E1 (Homo sapiens) [1]

CCCCC(C)=O
inactive: OR51E1 (Homo sapiens) [1] | OR51E2 (Homo sapiens)

CCCC(S)CCOC(C)=O (configuration not stated)
inactive: OR51D1 (Homo sapiens) | OR51E1 (Homo sapiens) [2] | OR51E2 (Homo sapiens) | OR51F2 (Homo sapiens) | OR51G1 (Homo sapiens) | OR51G2 (Homo sapiens) | OR51I1 (Homo sapiens)

O=C([O-])CC(O)(CC(=O)O)C(=O)[O-].[H+].[H+]
inactive: OR51E1 (Homo sapiens) [1]

CCC(C(=O)O)c1ccccc1 (configuration not stated)
inactive: OR51E1 (Homo sapiens) [1] | OR51E2 (Homo sapiens)

CCCCCC(S)C(C)CO (configuration not stated)
inactive: OR51D1 (Homo sapiens) | OR51E1 (Homo sapiens) [1] | OR51E2 (Homo sapiens) | OR51F1 (Homo sapiens) | OR51F2 (Homo sapiens) | OR51G1 (Homo sapiens) | OR51G2 (Homo sapiens) | OR51I1 (Homo sapiens)

CCCCCCCCCCO
inactive: OR51E1 (Homo sapiens) [1] | OR51E2 (Homo sapiens)

CCC(S)C(C)CO (configuration not stated)
inactive: OR51D1 (Homo sapiens) | OR51E1 (Homo sapiens) [1] | OR51E2 (Homo sapiens) | OR51F1 (Homo sapiens) | OR51F2 (Homo sapiens) | OR51G1 (Homo sapiens) | OR51G2 (Homo sapiens) | OR51I1 (Homo sapiens)

CC1CCCCCCCCCCCCC(=O)C1 (configuration not stated)
inactive: OR51D1 (Homo sapiens) | OR51E2 (Homo sapiens) | OR51F1 (Homo sapiens) | OR51F2 (Homo sapiens) | OR51G1 (Homo sapiens) | OR51G2 (Homo sapiens) | OR51H1 (Homo sapiens) | OR51I1 (Homo sapiens)

CCCCCC(=O)C(C)C(C)=O (configuration not stated)
inactive: OR51D1 (Homo sapiens) | OR51E1 (Homo sapiens) [1] | OR51E2 (Homo sapiens) | OR51F1 (Homo sapiens) | OR51F2 (Homo sapiens) | OR51G1 (Homo sapiens) | OR51G2 (Homo sapiens) | OR51I1 (Homo sapiens)

O=C1CCOc2ccccc21
inactive: OR51E1 (Homo sapiens) [1] | OR51E2 (Homo sapiens)

CCCCCCOC(C)=O
inactive: OR51E1 (Homo sapiens) [1] | OR51E2 (Homo sapiens)

CCCCCCCCCCCCCC(=O)O
inactive: OR51E1 (Homo sapiens) [1]

CCCCCCCCCS
inactive: OR51E1 (Homo sapiens) [1] | OR51E2 (Homo sapiens)

Cc1cnc(C)c(C)n1
inactive: OR51D1 (Homo sapiens) | OR51E1 (Homo sapiens) [2] | OR51E2 (Homo sapiens) | OR51F2 (Homo sapiens) | OR51G1 (Homo sapiens) | OR51G2 (Homo sapiens) | OR51I1 (Homo sapiens)

CCC(=O)O
active: OR51E2 (Homo sapiens)
inactive: OR51E1 (Homo sapiens) [1]

O=C([O-])c1ccccc1.[H+]
inactive: OR51E1 (Homo sapiens) [1]
